Results from ChEMBL document CHEMBL2169868, “Flavone-based novel antidiabetic and antidyslipidemic agents” (J Med Chem, 2012).
Calls of active or inactive are those of the source. No cut-off for these calls is given here.

Tests used:
Type in all cases: functional
Rattus norvegicus [1] = test: Antihyperlipidemic activity in Triton-induced dyslipidemic Wistar rat model assessed as reduction in phospholipid level at 100 mg/kg, po; set-up: scale not given: the % may be the effect or the level left
Method in brief: (§1)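 Male Wistar rats, 8−10 weeks, about 160 g, fed normal pellet diet. Triton X-100 given at 400 mg/kg ip; compound given orally in 1% gum acacia. Retro-orbital blood taken 18 h after Triton and serum separated at 1500g for 10 min. TG and cholesterol measured by kit. Mean % change versus dyslipidemic control, 5 animals.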

Rattus norvegicus [2] = test: Antidiabetic activity in sucrose challenged streptozotocin-induced diabetic Sprague-Dawley rat model assessed as reduction in glucose levels at 100 mg/kg, po measured after 24 hrs; set-up: scale not given: the % may be the effect or the level left
Rattus norvegicus [3] = test: Antihyperlipidemic activity in Triton-induced dyslipidemic Wistar rat model assessed as reduction in triglyceride level at 100 mg/kg, po; set-up: scale not given: the % may be the effect or the level left; method in brief: as §1
Rattus norvegicus [4] = test: Antidiabetic activity in sucrose challenged streptozotocin-induced diabetic Sprague-Dawley rat model assessed as reduction in glucose levels at 100 mg/kg, po measured after 5 hrs; set-up: scale not given: the % may be the effect or the level left
Rattus norvegicus [5] = test: Antihyperlipidemic activity in Triton-induced dyslipidemic Wistar rat model assessed as reduction in cholesterol level at 100 mg/kg, po; set-up: scale not given: the % may be the effect or the level left; method in brief: as §1
Rattus norvegicus [6] = test: Antidiabetic activity in sucrose loaded Wistar rat model assessed as reduction in glucose levels at 100 mg/kg, po
Mus musculus [7] = test: Antihyperglycemic activity in diabetic C57BL/KsJ db/db mouse model assessed as reduction in hyperglycemia at 25 mg/kg, po qd for 10 days; set-up: scale not given: the % may be the effect or the level left
Method in brief: (§2)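 db/db mice (C57BL/KsJ, 12−18 weeks, 40−50 g, glucose 200−350 mg/dL), housed at 23 ± 2.0 °C on a 12 h light cycle. Oral dosing daily for 10 days. Blood glucose checked each morning through day 9. Body weight recorded daily from day 1 to day 10. Mean % change versus vehicle, 5 mice per group; Student t test.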

Mus musculus [8] = test: Antihyperglycemic activity in diabetic C57BL/KsJ db/db mouse model assessed as improvement in glucose tolerance in hyperglycemia at 25 mg/kg, po qd for 10 days
Method in brief: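 Male/female C57BL/KsJ db/db mice, 12−18 weeks, 40−50 g, selected for glucose 200−350 mg/dL. Oral dosing daily for 10 days. OGTT on day 10 after an overnight fast: compound at −30 min, then 3 g/kg oral glucose at 0 min. Glucose read at 30, 60, 90 and 120 min. AUC taken versus vehicle, 5 mice per group.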

Mus musculus [9] = test: Antidyslipidemic activity in diabetic C57BL/KsJ db/db mouse model assessed as reduction in plasma triglyceride level at 25 mg/kg, po qd for 10 days; set-up: scale not given: the % may be the effect or the level left
Method in brief: (§3)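 db/db mice (blood glucose 200−350, TG 170−250, cholesterol 170−250, HDL-C 32−40 mg/dL) dosed orally at 25 mg/kg daily for 10 days; retro-orbital blood taken on day 11 for plasma TG, cholesterol and HDL-C (and HDL-C/CHOL ratio); mean % change versus vehicle control, 5 mice per group; Student t test.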

Mus musculus [10] = test: Antidyslipidemic activity in diabetic C57BL/KsJ db/db mouse model assessed as increase in plasma HDL-cholesterol level at 25 mg/kg, po qd for 10 days; method in brief: as §3
Mus musculus [11] = test: Antidyslipidemic activity in diabetic C57BL/KsJ db/db mouse model assessed as increase in plasma HDL-C/cholesterol ratio at 25 mg/kg, po qd for 10 days; method in brief: as §3
Mus musculus [12] = test: Antihyperglycemic activity in diabetic C57BL/KsJ db/db mouse model assessed as reduction in plasma insulin level in hyperglycemia at 25 mg/kg, po qd for 10 days; set-up: scale not given: the % may be the effect or the level left
Method in brief: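 db/db mice dosed orally every day for 10 days. On day 11, retro-orbital blood was drawn and plasma insulin measured. Mean % change versus vehicle-treated control, 5 mice per group; Student t test.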

Mus musculus [13] = test: Reduction in body weight in diabetic C57BL/KsJ db/db mouse model in hyperglycemia at 25 mg/kg, po qd for 10 days relative to untreated control; method in brief: as §2
Mus musculus [14] = test: Antidyslipidemic activity in diabetic C57BL/KsJ db/db mouse model assessed as reduction in plasma cholesterol level at 25 mg/kg, po qd for 10 days; set-up: scale not given: the % may be the effect or the level left; method in brief: as §3

SMILES	Activity (Rattus norvegicus [1])	Activity (Rattus norvegicus [2])	Activity (Rattus norvegicus [3])	Activity (Rattus norvegicus [4])	Activity (Rattus norvegicus [5])	Activity (Rattus norvegicus [6])	Activity (Mus musculus [7])	Activity (Mus musculus [8])	Activity (Mus musculus [9])	Activity (Mus musculus [10])	Percent increase in HDL-C/cholesterol ratio vs vehicle (Mus musculus [11])	Activity (Mus musculus [12])	Activity (Mus musculus [13])	Activity (Mus musculus [14])
COc1ccc(-c2cc(=O)c3ccc(OCC(O)CN4CCN(c5ccccc5)CC4)cc3o2)cc1OC (configuration not stated)	22%	2.34%	19%	4.35%	23%	–	–	–	–	–	–	–	–	–
COc1cc(OC)cc(-c2cc(=O)c3ccc(OCC(O)CN4CCN(c5ccccc5)CC4)cc3o2)c1 (configuration not stated)	12.8%	–	17.3%	–	14.3%	inactive	–	–	–	–	–	–	–	–
COc1cc(-c2cc(=O)c3ccc(OCC(O)CNC(C)(C)C)cc3o2)cc(OC)c1OC (configuration not stated)	26%	–	28%	–	24%	inactive	–	–	–	–	–	–	–	–
CC(C)NCC(O)COc1ccc2c(=O)cc(-c3ccc(O)c(O)c3)oc2c1 (configuration not stated)	13%	–	19%	–	15%	inactive	–	–	–	–	–	–	–	–
COc1cc(-c2cc(=O)c3ccc(OCC(O)CNC(C)C)cc3o2)cc(OC)c1OC (configuration not stated)	16%	–	19%	–	18%	20.7%	–	–	–	–	–	–	–	–
CC(C)(C)NCC(O)COc1ccc2c(=O)cc(-c3cc(OCc4cc(Cl)cc(Cl)c4)cc(OCc4cc(Cl)cc(Cl)c4)c3)oc2c1 (configuration not stated)	12.2%	inactive	11.3%	14.2%	8.93%	25.9%	–	–	–	–	–	–	–	–
CC(C)(C)NCC(O)COc1ccc2c(=O)cc(-c3ccc(OCc4ccccc4)c(OCc4ccccc4)c3)oc2c1 (configuration not stated)	12%	0.89%	16%	11.8%	23%	15.9%	–	–	–	–	–	–	–	–
CC(C)(C)NCC(O)COc1ccc2c(=O)cc(-c3cc(OCc4ccccc4Cl)cc(OCc4ccccc4Cl)c3)oc2c1 (configuration not stated)	11.3%	inactive	18.7%	7.48%	12.5%	14.8%	–	–	–	–	–	–	–	–
CC(C)(C)NCC(O)COc1ccc2c(=O)cc(-c3cc(O)cc(O)c3)oc2c1 (configuration not stated)	4%	–	16%	–	17%	–	–	–	–	–	–	–	–	–
CC(C)NC[C@@H](O)COc1ccc2c(=O)cc(-c3cc(O)cc(O)c3)oc2c1	–	–	–	–	–	–	28.2%	22.4%	14.1%	3.59%	16.6	9.1%	inactive	11.2%
CC(C)NCC(O)COc1ccc2c(=O)cc(-c3cc(OCc4ccccc4)cc(OCc4ccccc4)c3)oc2c1 (configuration not stated)	8%	2.23%	11%	7.86%	13%	inactive	–	–	–	–	–	–	–	–
CC(C)(C)NCC(O)COc1ccc2oc(-c3ccc(OCc4ccccc4)c(OCc4ccccc4)c3)cc(=O)c2c1 (configuration not stated)	12%	0.36%	17%	–	21%	21.8%	–	–	–	–	–	–	–	–
CN(CCOc1ccc(CC2SC(=O)NC2=O)cc1)c1ccccn1 (configuration not stated) [ROSIGLITAZONE]	–	–	–	–	–	–	54.3%	49.5%	24.5%	6.98%	108.7	40.5%	-18.3%	32.6%
Cc1ccc(COc2cc(OCc3ccc(C)cc3)cc(-c3cc(=O)c4ccc(OCC(O)CN(C(C)C)C(C)C)cc4o3)c2)cc1 (configuration not stated)	4.67%	inactive	12.1%	12.2%	10.1%	15.7%	–	–	–	–	–	–	–	–
COc1cc(OC)cc(-c2cc(=O)c3ccc(OCC(O)CNC(C)C)cc3o2)c1 (configuration not stated)	21%	inactive	24%	inactive	17%	–	–	–	–	–	–	–	–	–
Cc1ccc(COc2cc(OCc3ccc(C)cc3)cc(-c3cc(=O)c4ccc(OCC(O)CNCc5ccccc5)cc4o3)c2)cc1 (configuration not stated)	20.8%	17.9%	27.2%	26.2%	16.5%	32%	–	–	–	–	–	–	–	–
CN(C)C(=N)NC(=N)N [METFORMIN]	6.2%	19.4%	5.9%	24.3%	4.2%	22.1%	–	–	–	–	–	–	–	–
CC(C)NCC(O)COc1ccc2c(=O)cc(-c3ccc(OCc4ccccc4)c(OCc4ccccc4)c3)oc2c1 (configuration not stated)	5%	2.34%	14%	12.4%	16%	17.9%	–	–	–	–	–	–	–	–
COc1cc(OC)cc(-c2cc(=O)c3ccc(OCC(O)CNC(C)(C)C)cc3o2)c1 (configuration not stated)	19%	2.36%	17%	4.86%	21%	inactive	–	–	–	–	–	–	–	–
COc1cc(-c2cc(=O)c3ccc(OCC(O)CN4CCN(c5ccccc5)CC4)cc3o2)cc(OC)c1OC (configuration not stated)	8%	0.24%	23%	2.36%	19%	–	–	–	–	–	–	–	–	–
COc1ccc(-c2cc(=O)c3ccc(OCC(O)CNC(C)C)cc3o2)cc1OC (configuration not stated)	–	6.83%	–	13.8%	–	23.9%	–	–	–	–	–	–	–	–
CC(C)NCC(O)COc1ccc2c(=O)cc(-c3cc(OCc4ccccc4Cl)cc(OCc4ccccc4Cl)c3)oc2c1 (configuration not stated)	20.2%	inactive	30.2%	6.83%	12.1%	12.6%	–	–	–	–	–	–	–	–
Cc1ccccc1COc1cc(OCc2ccccc2C)cc(-c2cc(=O)c3ccc(OCC(O)CNC(C)(C)C)cc3o2)c1 (configuration not stated)	12.6%	17.2%	28.2%	23.2%	22.3%	39.1%	–	–	–	–	–	–	–	–
Cc1ccc(COc2cc(OCc3ccc(C)cc3)cc(-c3cc(=O)c4ccc(OCC(O)CNC(C)(C)C)cc4o3)c2)cc1 (configuration not stated)	16.2%	–	12.8%	–	11.2%	13.6%	–	–	–	–	–	–	–	–
Cc1ccc(COc2cc(OCc3ccc(C)cc3)cc(-c3cc(=O)c4ccc(OCC(O)CNC(C)C)cc4o3)c2)cc1 (configuration not stated)	26.5%	11.9%	25.6%	22.8%	20.3%	51.6%	–	–	–	–	–	–	–	–
O=c1cc(-c2cc(OCc3ccccc3)cc(OCc3ccccc3)c2)oc2cc(OCC(O)CN3CCN(c4ccccc4)CC3)ccc12 (configuration not stated)	21%	–	17%	14.3%	24%	–	–	–	–	–	–	–	–	–
CC(C)(C)NCC(O)COc1ccc2c(=O)cc(-c3ccc(O)c(O)c3)oc2c1 (configuration not stated)	23%	–	25%	–	21%	inactive	–	–	–	–	–	–	–	–
CC(C)(C)NCC(O)COc1ccc2oc(-c3ccc(O)c(O)c3)cc(=O)c2c1 (configuration not stated)	23%	inactive	25%	inactive	24%	–	–	–	–	–	–	–	–	–
CC(C)NCC(O)COc1ccc2c(=O)cc(-c3cc(OCc4cc(Cl)cc(Cl)c4)cc(OCc4cc(Cl)cc(Cl)c4)c3)oc2c1 (configuration not stated)	11.8%	16.2%	26%	22.1%	22.2%	32.7%	–	–	–	–	–	–	–	–
Cc1ccccc1COc1cc(OCc2ccccc2C)cc(-c2cc(=O)c3ccc(OCC(O)CNC(C)C)cc3o2)c1 (configuration not stated)	24.1%	–	26.2%	–	13.5%	4.65%	–	–	–	–	–	–	–	–
